Among the data in ChEMBL document CHEMBL1133020, “Structure-based design, synthesis, and biological evaluation of novel pyrrolyl aryl sulfones: HIV-1 non-nucleoside reverse transcriptase inhibitors active at nanomolar concentrations” (J Med Chem, 2000) are CC50, Selectivity and EC50 values, retold here.

The first assay deals with MT4. Description: 50% cytotoxic concentration against mock-infected MT-4 cells using MTT method. The format is functional. The settings on record: Homo sapiens. In short, it runs like this: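 Viability of mock-infected MT-4 cells run in parallel with the antiviral assay; viable cells counted by MTT; CC50 = dose (µM) reducing viability by 50%.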
On the technique in general: Formazan colour is commonly taken as a measure of viable cells.
In the case of `CCOC(=O)c1cccn1S(=O)(=O)c1cc(Cl)ccc1N`, the CC50 is > 200 µM.
Same read-out and setting: the same measure for `CCOC(=O)c1cc(CNc2ccccc2)cn1S(=O)(=O)c1cc(Cl)ccc1N`: > 200 µM.
Compound `C=Cc1cc(C(=O)OCC)n(S(=O)(=O)c2cc(Cl)ccc2N)c1` had a CC50 of 47 µM. This counts as double-digit micromolar.
`CCOC(=O)c1cc(CO)cn1S(=O)(=O)c1cc(Cl)ccc1N`: the CC50 worked out at 240 µM.
For the compound `CCOC(=O)c1cc(COC)cn1S(=O)(=O)c1cc(Cl)ccc1N`, the CC50 was > 200 µM.
Take `CCOC(=O)c1cccn1S(=O)(=O)c1c(N)cccc1Cl`: half-maximal cytotoxicity (CC50) was put at 180 µM.
The same measure, in the same setting: the figure for `Cc1ccnc2c1NC(=O)c1cccnc1N2C1CC1` [NEVIRAPINE] is > 200 µM; for `CCOC(=O)c1cc(COc2ccccc2)cn1S(=O)(=O)c1cc(Cl)ccc1N` it is > 200 µM; for `CC(C)OC(=O)c1cc(CO)cn1S(=O)(=O)c1cc(Cl)ccc1N` it is 116 µM.
Same read-out and setting: the same measure for `CCOC(=O)c1cc(C(C)O)cn1S(=O)(=O)c1cc(Cl)ccc1N` (stereo unspecified): 115 µM; for `CCOC(=O)c1cccn1S(=O)(=O)c1cc(Cl)ccc1-n1cccc1`: 110 µM; for `CCOC(=O)c1cc(C)cn1S(=O)(=O)c1cc(Cl)ccc1N`: > 200 µM.
Compound `CC(C)OC(=O)c1cc(CNc2ccccc2)cn1S(=O)(=O)c1cc(Cl)ccc1N` gave a CC50 of 40 µM.

Tested on in the next assay: not listed separately
Description: Selectivity index, ratio of CC50 to EC50.
Settings: not given
The format is functional. Summed up: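 Ratio of CC50 (mock-infected MT-4 viability, MTT) to EC50 (protection of MT-4 cells from HIV-1 cytopathicity, MTT).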
As for `CCOC(=O)c1cccn1S(=O)(=O)c1cc(Cl)ccc1N`, the Selectivity is > 1430.
On to `CCOC(=O)c1cc(CNc2ccccc2)cn1S(=O)(=O)c1cc(Cl)ccc1N`, for which the Selectivity is > 55.5.
Turning to `C=Cc1cc(C(=O)OCC)n(S(=O)(=O)c2cc(Cl)ccc2N)c1`, the Selectivity was determined as 274.
Same read-out and setting: the same measure for `CCOC(=O)c1cc(CO)cn1S(=O)(=O)c1cc(Cl)ccc1N`: 5330; for `CCOC(=O)c1cc(COC)cn1S(=O)(=O)c1cc(Cl)ccc1N`: > 500; for `CCOC(=O)c1cccn1S(=O)(=O)c1c(N)cccc1Cl`: 2.5.
The same measure, in the same setting: the same measure for `CCOC(=O)c1cc(COc2ccccc2)cn1S(=O)(=O)c1cc(Cl)ccc1N`: > 49; for `CC(C)OC(=O)c1cc(CO)cn1S(=O)(=O)c1cc(Cl)ccc1N`: 1160; for `CCOC(=O)c1cc(C(C)O)cn1S(=O)(=O)c1cc(Cl)ccc1N` (stereo unspecified): 460.
As to `CCOC(=O)c1cc(C)cn1S(=O)(=O)c1cc(Cl)ccc1N`, the Selectivity was > 2220.
As to `CC(C)OC(=O)c1cc(CNc2ccccc2)cn1S(=O)(=O)c1cc(Cl)ccc1N`, the Selectivity turned out to be 200.

A further assay has as its system MT4. Description: Effective concentration against HIV-1 induced cytopathicity in MT-4 cells using MTT method. The format is functional, cell-based. The settings on record: Homo sapiens. Summed up: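 MT-4 cells acutely infected with HIV-1; inhibition of virus-induced cytopathicity; viable cells determined by MTT; EC50 = dose (µM) giving 50% protection from cytopathicity.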
`CCOC(=O)c1cc(CNc2ccccc2)cn1S(=O)(=O)c1cc(Cl)ccc1N` came in with an EC50 of 3.1 µM.
Regarding `C=Cc1cc(C(=O)OCC)n(S(=O)(=O)c2cc(Cl)ccc2N)c1`, the 50% effective concentration (EC50) amounted to 0.17 µM.
For `CCOC(=O)c1cc(CO)cn1S(=O)(=O)c1cc(Cl)ccc1N`, the response was half-maximal at 0.045 µM (EC50).
The same measure, in the same setting: the figure for `CCOC(=O)c1cc(COC)cn1S(=O)(=O)c1cc(Cl)ccc1N` is 0.4 µM; for `CCOC(=O)c1cccn1S(=O)(=O)c1c(N)cccc1Cl` it is 72 µM.
As for `Cc1ccnc2c1NC(=O)c1cccnc1N2C1CC1` [NEVIRAPINE], the EC50 was 0.35 µM. Against the preceding compound, the EC50 is about 210-fold lower.
As to `CCOC(=O)c1cc(COc2ccccc2)cn1S(=O)(=O)c1cc(Cl)ccc1N`, the EC50 is 4.1 µM.
In turn, `CC(C)OC(=O)c1cc(CO)cn1S(=O)(=O)c1cc(Cl)ccc1N` displayed an EC50 of 0.1 µM.
On the same count and under the same terms, the same measure for `CCOC(=O)c1cc(C(C)O)cn1S(=O)(=O)c1cc(Cl)ccc1N` (stereo unspecified): 0.25 µM.
As to `CCOC(=O)c1cccn1S(=O)(=O)c1cc(Cl)ccc1-n1cccc1`, the concentration giving a half-maximal response (EC50) is > 110 µM.
`CCOC(=O)c1cc(C)cn1S(=O)(=O)c1cc(Cl)ccc1N` registered a concentration for a half-maximal effect (EC50) of 0.09 µM.
Compound `CC(C)OC(=O)c1cc(CNc2ccccc2)cn1S(=O)(=O)c1cc(Cl)ccc1N` registered an EC50 of 0.2 µM.

The CC50 is the concentration giving 50% cytotoxicity. Higher therefore signals better tolerance by the cells. Broadly, the EC50 is the concentration that produces a half-maximal response.
